In PubChem BioAssay:
Calls of active or inactive are those of the source.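 How the source made its calls, unless noted: active means mean duplicate potentiation above the buffer control mean plus 5 SD of buffer wells; inactive means the rest.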

Tests used:
[1] = thallium flux activation in parental CHO cells, counter-screen for KCNQ1 potentiator project (AID 493006;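 active means duplicate-averaged activation above buffer control mean plus 5 SD of those controls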;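 on activation: fluorescence ratio of max minus min over baseline after K+ and Tl+ depolarization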); conditions: parental CHO-K1 cells, FluxOR thallium flux, at 10 µM; stronger effect = higher value
Method in brief: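 Assay system: parental CHO-K1 cells lacking KCNQ1, loaded with FluxOR thallium dye; timing: dye 90 min RT, compound 20 min RT; signal: kinetic thallium-flux fluorescence; repeats: duplicate wells per compound, percent values averaged; benchmarks: buffer and R-L3 controls; reagent: Potassium/thallium depolarization pulse; read-out: fluorescence change ratio scaled 0% buffer, 100% R-L3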

[2] = target: Potassium voltage-gated channel subfamily KQT member 1 (Homo sapiens) (UniProt P51787); assay: KCNQ1 potassium channel potentiators, confirmation, FluxOR thallium flux, CHO cells, duplicates (AID 493007;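 active means potentiation averaged over duplicate wells exceeding buffer-only control mean by more than 3 SD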;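 on outcome: cells depolarized by a potassium plus thallium sulfate stimulus after compound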); conditions: KCNQ1 cell line, FluxOR thallium flux fluorescence, at 10 µM; stronger effect = higher value, % of reference activator effect, buffer zero
Potassium voltage-gated channel subfamily KQT member 1 (Homo sapiens), sequence (P51787 whole entry, looked up): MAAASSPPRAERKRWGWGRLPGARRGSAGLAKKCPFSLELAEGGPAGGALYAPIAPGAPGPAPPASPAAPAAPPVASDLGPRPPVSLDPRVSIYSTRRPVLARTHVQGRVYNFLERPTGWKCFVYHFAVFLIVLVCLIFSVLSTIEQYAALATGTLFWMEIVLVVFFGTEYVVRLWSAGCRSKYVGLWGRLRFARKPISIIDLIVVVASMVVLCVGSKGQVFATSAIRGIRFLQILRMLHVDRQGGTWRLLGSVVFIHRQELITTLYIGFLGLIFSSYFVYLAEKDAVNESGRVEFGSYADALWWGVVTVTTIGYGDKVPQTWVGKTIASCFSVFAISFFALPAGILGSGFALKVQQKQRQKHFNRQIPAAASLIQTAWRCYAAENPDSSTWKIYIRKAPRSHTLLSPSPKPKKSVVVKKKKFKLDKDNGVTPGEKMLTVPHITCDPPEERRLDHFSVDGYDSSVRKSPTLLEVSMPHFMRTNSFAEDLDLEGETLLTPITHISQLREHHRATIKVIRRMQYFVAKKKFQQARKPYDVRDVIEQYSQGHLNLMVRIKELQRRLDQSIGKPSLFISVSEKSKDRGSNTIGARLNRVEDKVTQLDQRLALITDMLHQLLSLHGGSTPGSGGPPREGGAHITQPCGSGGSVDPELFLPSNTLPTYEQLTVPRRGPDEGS
Method in brief: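 material = CHO cells stably expressing the KCNQ1 potassium channel | repeats = duplicate wells per compound | measure = percent activation between buffer and R-L3 responses | signal = FluxOR thallium-flux fluorescence, kinetic read | schedule = FluxOR dye loading 90 min, compound exposure 20 min, room temperature | control set = buffer and R-L3 controls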

[3] = target: Potassium voltage-gated channel subfamily KQT member 2 (Rattus norvegicus) (UniProt O88943); assay: rat KCNQ2 channel potentiation, selectivity assay for KCNQ1 potentiator project, KCNQ2-CHO-K1 cells (AID 493009); conditions: FluxOR thallium flux fluorescence, at 10 µM; stronger effect = higher value, scaled: buffer 0, activator control 100;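 further: assay conditions were tuned for KCNQ1 rather than KCNQ2 modulators; signal is max minus min fluorescence divided by baseline after thallium stimulus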
Potassium voltage-gated channel subfamily KQT member 2 (Rattus norvegicus), sequence (O88943 whole entry, looked up): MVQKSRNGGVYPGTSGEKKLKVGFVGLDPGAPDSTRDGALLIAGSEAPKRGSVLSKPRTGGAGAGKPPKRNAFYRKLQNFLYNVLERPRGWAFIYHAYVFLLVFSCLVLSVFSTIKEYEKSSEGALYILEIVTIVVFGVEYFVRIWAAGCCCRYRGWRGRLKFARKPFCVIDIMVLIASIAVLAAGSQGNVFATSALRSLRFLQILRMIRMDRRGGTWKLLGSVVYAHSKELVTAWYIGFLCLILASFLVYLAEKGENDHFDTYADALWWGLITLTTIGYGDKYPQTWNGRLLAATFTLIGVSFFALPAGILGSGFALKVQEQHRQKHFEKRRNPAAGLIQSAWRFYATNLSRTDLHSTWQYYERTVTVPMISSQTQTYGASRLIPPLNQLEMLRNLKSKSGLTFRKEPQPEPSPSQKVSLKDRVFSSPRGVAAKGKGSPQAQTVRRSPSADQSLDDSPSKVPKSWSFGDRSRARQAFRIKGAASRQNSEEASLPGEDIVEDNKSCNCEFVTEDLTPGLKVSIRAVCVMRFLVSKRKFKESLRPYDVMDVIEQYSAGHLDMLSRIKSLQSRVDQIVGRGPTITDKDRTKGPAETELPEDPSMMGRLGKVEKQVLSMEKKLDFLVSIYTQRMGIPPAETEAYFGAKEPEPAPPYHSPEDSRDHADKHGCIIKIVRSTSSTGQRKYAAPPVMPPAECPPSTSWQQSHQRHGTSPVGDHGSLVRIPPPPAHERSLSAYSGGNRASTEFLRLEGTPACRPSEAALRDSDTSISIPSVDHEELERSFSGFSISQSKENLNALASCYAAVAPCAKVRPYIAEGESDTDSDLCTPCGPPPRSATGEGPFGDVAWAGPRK

[4] = target: Potassium voltage-gated channel subfamily KQT member 1 (Homo sapiens) (UniProt P51787); assay: KCNQ1 channel current potentiators, confirmation, orthogonal assay for KCNQ1 potentiator project, IonWorks patch clamp, KCNQ1-CHO cells (AID 493184;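 active means current rise at least 3 SD above the untreated control mean in each of two repeat wells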); conditions: automated patch clamp current, at 10 µM; stronger effect = higher value
Method in brief: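 Assay system – CHO cells carrying KCNQ1 · Medium – pH 7.4 external bath · Probe or stimulus – depolarizing pulse to +40 mV from -90 mV · Compound dosing – one dose, 10 µM final · Measured by – automated perforated-patch electrophysiology · Measure – % potentiation of steady-state current relative to pre-compound · Repeats – two replicates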

| SMILES | activation [1] | potentiation [2] | potentiation [3] | outcome [4] | outcome [2] | outcome [1] | outcome [3] |
| --- | --- | --- | --- | --- | --- | --- | --- |
| Cc1ccc(C)c(/C=C/C(=O)c2ccccc(=O)c2O)c1 | 194% (active) | 118% (active) | 333% (active) | inactive | – | – | – |
| O=C(NC(=S)Nc1ccccc1)c1cccs1 | 137% (active) | – | 142% (active) | inactive | inactive | – | – |
| Cc1ccc2nc(C)cc(N/N=C/c3cccnc3)c2c1 | – | – | – | inactive | inactive | inactive | inactive |
| CC(OC(=O)CC1Sc2ccccc2NC1=O)C(=O)NC1CCCC1 (stereo not given) | – | – | – | inactive | inactive | inactive | inactive |
| CC(CCc1ccccc1)NC(=O)COc1cc(F)ccc1[N+](=O)[O-] (stereo not given) | – | – | – | inactive | inactive | inactive | inactive |
| CCc1ccc2c(c1)c(N=NC1=NC(=O)CS1)c(O)n2C | 162% (active) | 30% (active) | – | inactive | – | – | inactive |
| Cc1sc(-n2c(C)cc(/C=C3\SC(=S)NC3=O)c2C)c(C#N)c1C | 145% (active) | 36% (active) | – | inactive | – | – | inactive |
| CCCCCn1c(=S)[nH]c2ncccc2c1=O | 206% (active) | 39.5% (active) | 200% (active) | inactive | – | – | – |
| COc1cccc(CN(C)C(=O)c2cc(COc3ccc4ncccc4c3)on2)c1 | – | – | – | inactive | inactive | inactive | inactive |
| CCSC(=S)c1c(C)[nH]n(-c2ccccc2)c1=O | 164% (active) | 30% (active) | 184% (active) | inactive | – | – | – |
| CC(C)(C)C1(O)CC(C(F)(F)F)=NN1C(=O)Cc1ccc([N+](=O)[O-])cc1 (stereo not given) | – | – | – | inactive | inactive | inactive | inactive |
| Cc1cc(NC(c2cccnc2)c2c(C)[nH]c3ccccc23)no1 (stereo not given) | – | – | – | inactive | inactive | inactive | inactive |
| OC(CON=C1c2ccccc2-c2ccccc21)CN1CCNCC1 (stereo not given) | – | – | – | inactive | inactive | inactive | inactive |
| Cc1cc(Br)ccc1OCC(=O)NNC(=O)C(=O)Nc1ccccc1 | 406% (active) | 224% (active) | 478% (active) | inactive | – | – | – |
| CCOc1ccc(C2C(C#N)=C(N)N(c3sc4c(c3C#N)CCCC4)C3=C2C(=O)CCC3)cc1 (stereo not given) | – | – | – | inactive | inactive | inactive | inactive |
| O=C(NC(=S)N1CCc2ccccc21)c1ccccc1Cl | 443% (active) | 130% (active) | 416% (active) | inactive | – | – | – |
| CC(C)C(=O)Nc1c(-c2ccccc2F)c(=O)c2ccccc2n1C | – | – | – | inactive | inactive | inactive | inactive |
| O=C(CN(Cc1ccccc1Cl)C(=O)c1csnn1)NC1CCCC1 | – | – | – | inactive | inactive | inactive | inactive |
| CCOc1ccc(NC(=O)CN(C)C(=O)c2c(-c3c(F)cccc3Cl)noc2C)cc1OCC | – | – | – | inactive | inactive | inactive | inactive |
| Cc1nn2c(c1-c1ccccc1)NC1=C(C(=O)CCC1)C2c1ccccc1 (stereo not given) | – | – | – | inactive | inactive | inactive | inactive |

| SMILES | activation [1] | potentiation [2] | potentiation [3] | outcome [4] | outcome [2] | outcome [1] | outcome [3] |
| --- | --- | --- | --- | --- | --- | --- | --- |
| Cc1cc(OCC(=O)NNC(=O)c2cnccn2)cc(C)c1Cl | 200% (active) | 22% (active) | 279% (active) | inactive | – | – | – |
| Cc1cccc(N=Cc2cc(Br)cc(Cl)c2O)c1 | 188% (active) | 27% (active) | – | inactive | – | – | inactive |
| CC(=O)Oc1c(-c2ccc(Br)o2)oc2ccccc2c1=O | 480% (active) | 109% (active) | 482% (active) | inactive | – | – | – |
| COc1ccc(C2c3ccc4ccccc4c3Oc3ncn(CCN4CCOCC4)c(=N)c32)cc1 (stereo not given) | – | – | – | inactive | inactive | inactive | inactive |
| COC(=O)c1ccccc1NC(=O)Cn1c(=O)n(Cc2ccccc2)c(=O)c2c(C)c(C)sc21 | – | – | – | inactive | inactive | inactive | inactive |
| CCC(NC(=O)CCc1nnc(-c2cc(C)on2)o1)C12CC3CC(CC(C3)C1)C2 (stereo not given) | – | – | – | inactive | inactive | inactive | inactive |
| COc1ccc(NC(=O)[C@@H]2CC=C[C@@H]3CCN(C4CCCCC4)C(=O)[C@@H]32)cc1 | – | – | – | inactive | inactive | inactive | inactive |
| CO/N=C/CC(=O)Nc1ccc(F)cc1F | – | – | – | inactive | inactive | inactive | inactive |
| C=CCn1c(=S)[nH]c2nc3c(cc2c1=O)CCCC3 | – | 34% (active) | 152% (active) | inactive | – | inactive | – |
| CS(=O)(=O)N1CCN(c2ccccc2NC(=O)CSc2nnc(-c3ccco3)o2)CC1 | – | – | – | inactive | inactive | inactive | inactive |
| COc1ccc(NC(=O)/C(=C/c2ccc(OC(C)=O)c(OC)c2)NC(C)=O)cc1 | – | – | – | inactive | inactive | inactive | inactive |
| COc1cccc(C(=O)NC(=S)N2c3ccccc3CC2C)c1OC (stereo not given) | – | – | – | inactive | inactive | inactive | inactive |
| CCCCN1C=CC(=C2C(=O)c3ccccc3C2=O)C=C1 | – | – | – | inactive | inactive | inactive | inactive |
| COc1cc2c(cc1OC)CN(C(=O)COc1ccccc1[N+](=O)[O-])CC2 | – | – | – | inactive | inactive | inactive | inactive |
| CCN(CC)c1ccc(Nc2cc3n(c(=O)n2)CCc2cc(OC)c(OC)cc2-3)cc1 | – | – | – | inactive | inactive | inactive | inactive |
| CS(=O)(=O)N1CCC(C(=O)Nc2ccc(OCc3ccccc3)cc2)CC1 | – | – | – | inactive | inactive | inactive | inactive |
| CCSc1nnc(NC(=O)C2C3C=CC(C3)C2C(=O)O)s1 (stereo not given) | – | – | – | inactive | inactive | inactive | inactive |
| COc1ccc(CC(=O)c2ccccc2C(=O)O)cc1 | – | – | – | inactive | inactive | inactive | inactive |
| O=[N+]([O-])c1cccc(-c2ccc3nnc(SCc4ccccn4)n3n2)c1 | – | – | – | inactive | inactive | inactive | inactive |
| Fc1ccc(SCCc2ccncc2)cc1 | – | – | – | inactive | inactive | inactive | inactive |

| SMILES | activation [1] | potentiation [2] | potentiation [3] | outcome [4] | outcome [2] | outcome [1] | outcome [3] |
| --- | --- | --- | --- | --- | --- | --- | --- |
| COc1ccc(CNC(=O)COC(=O)/C=C/c2ccc(Cl)cc2)cc1 | – | – | – | inactive | inactive | inactive | inactive |
| Cc1nn(-c2ccccc2)c(Cl)c1/C=C1\SC(=S)NC1=O | 614% (active) | 295% (active) | 704% (active) | inactive | – | – | – |
| CCOC(=O)c1sc2nc(Cc3ccc(Cl)cc3)[nH]c(=S)c2c1C | 302% (active) | 144% (active) | 362% (active) | inactive | – | – | – |
| Cc1cc(/C=N/NC(=O)c2cccs2)c(C)n1-c1ccccc1 | – | – | – | inactive | inactive | inactive | inactive |
| COc1ccc(CCN2CC(C(=O)Nc3ccc4c(c3)OCO4)CC2=O)cc1OC (stereo not given) | 156% (active) | 21% (active) | 158% (active) | inactive | – | – | – |
| CCc1ccc(/C=N/NC(=O)Cc2cccn2C)cc1 | – | – | – | inactive | inactive | inactive | inactive |
| Oc1[nH]c2ccc(Br)cc2c1N=NC(=S)NCC1CCCO1 (stereo not given) | 182% (active) | 37.5% (active) | 204% (active) | inactive | – | – | – |
| CN(C)CCNc1ncnc2c1sc1nc(N3CCCC3)c3c(c12)CC(C)(C)OC3 | – | 32% (active) | – | inactive | – | inactive | inactive |
| O=C(N/N=C/c1c[nH]c2ccccc12)C1COc2ccccc2O1 (stereo not given) | – | – | – | inactive | inactive | inactive | inactive |
| CCCCN(CCCC)c1cn[nH]c(=O)c1Cl | – | – | – | inactive | inactive | inactive | inactive |
| Cc1cccc(NC(=S)N/N=C(\c2ccccc2)C(C)C)c1 | – | 32% (active) | 152% (active) | inactive | – | inactive | – |
| CC12CCC(C(=O)N(CSC(=S)N/N=C\c3ccccc3Cl)C1=O)C2(C)C (stereo not given) | 178% (active) | 47% (active) | 152% (active) | inactive | – | – | – |
| Cc1ccc(-c2noc(CCC(=O)Nc3ccccc3N3CCN(C)CC3)n2)cc1 | – | – | – | inactive | inactive | inactive | inactive |
| Cc1ccc(-c2csc(=S)[nH]2)cc1 | 628% (active) | 189% (active) | 643% (active) | inactive | – | – | – |
| COc1ccc(CN2C(=O)C(C)S/C2=N/N=C/c2ccco2)cc1 (stereo not given) | – | – | – | inactive | inactive | inactive | inactive |
| Oc1c(N=Nc2ccccn2)ccc2ccccc12 | 182% (active) | 91.5% (active) | 168% (active) | inactive | – | – | – |
| Oc1cccc2ccc(Nc3ccccn3)nc12 | – | – | – | inactive | inactive | inactive | inactive |
| CCOC(=O)C1CCCN(C(=O)C2CCN(S(=O)(=O)c3ccc4ccccc4c3)CC2)C1 (stereo not given) | – | – | – | inactive | inactive | inactive | inactive |
| CCC1CCc2c(sc(NC(=O)C3CC=CCC3C(=O)O)c2C#N)C1 (stereo not given) | – | – | – | inactive | inactive | inactive | inactive |
| CCCOc1ccc(CN(CCC#N)C(=S)NC(=O)c2ccccc2)cc1 | 288% (active) | 134% (active) | 303% (active) | inactive | – | – | – |
